Test results reported in PMC4803553 (Endocrinology and Metabolism, 2016).
Read-outs that look alike come from different tables or passages of the source.

How the values were obtained:
[1] = tested on: hemoglobin A1c (HbA1c); assay type: in vivo, human; conditions: mean±SD; for After treatment HbA1c: after 3 months of treatment, kidney transplant patients with diabetes; for Difference of HbA1c (ΔHbA1c): change from baseline to 3 months of treatment
Method in brief: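 Renal allograft recipients with diabetes, all on cyclosporine-based triple maintenance therapy, started a DPP-4 inhibitor after transplant, at full or renally adjusted reduced dose (50 mg once daily). HbA1c was measured by immunoturbidimetry on an automated analyser and reported as NGSP %. Values at baseline and after 3 months of treatment were compared by paired t test; mean±SD.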

[2] = Renal function; assay type: in vivo, human; conditions: follow-up after DPP-4 inhibitor treatment, mean±SD; for Follow-up eGFR: MDRD equation
Method in brief: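 Fasting early-morning antecubital venous blood was taken from renal allograft recipients receiving a DPP-4 inhibitor. Creatinine was measured by the Jaffe method. eGFR was calculated with the Modification of Diet in Renal Disease study equation. Values are reported as mean±SD and were compared across inhibitor groups by one-way ANOVA with Scheffe post hoc tests.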

[3] = cited from earlier work

Compound	After treatment HbA1c [1] [%]	Difference of HbA1c (ΔHbA1c) [1] [%]	Difference of HbA1c (ΔHbA1c) ([1]; listed as vildagliptin)	Follow-up eGFR [2] [mL/min/1.73 m^2]	Follow-up creatinine [2] [mg/dL]	Eliminated in an unchanged form via the feces [3] [%]	Renal excretion, share of elimination [3] [%]	Difference of HbA1c (ΔHbA1c) ([1]; listed as sitagliptin)	Eliminated in an unchanged form in the urine [3] [%]
N#C[C@@H]1CCCN1C(=O)CNC12CC3CC(CC(O)(C3)C1)C2 [Vildagliptin, vildagliptin]	7.08±1.81	-0.38±1.03	–0.38%±1.03%	58.21±17.76	1.41 ± 0.95	–	–	–	–
CC#CCn1c(N2CCC[C@@H](N)C2)nc2c1c(=O)n(Cc1nc(C)c3ccccc3n1)c(=O)n2C [Linagliptin, linagliptin]	6.79±0.63	-1.40±1.34	–	62.82±18.74	1.25 ± 0.42	84.7	5.4	–	–
N[C@@H](CC(=O)N1CCn2c(nnc2C(F)(F)F)C1)Cc1cc(F)c(F)cc1F [Sitagliptin, sitagliptin]	7.18±1.21	-0.53±0.95	–	61.03±16.50	1.22 ± 0.82	–	–	–0.53%±0.95%	79
